Our source for the Drug uptake and Stability values is ChEMBL document CHEMBL1772994, “Metabolic stability of 6,7-dialkoxy-4-(2-, 3- and 4-[18F]fluoroanilino)quinazolines, potential EGFR imaging probes” (Bioorg Med Chem, 2011).

Data set [1] relates to Mus musculus. Description: Biodistribution in tumor of EGFR positive-MDA-MB-468 cells-xenografted tumor-bearing nude SCID mouse at 1 to 2 MBq, iv after 1 to 3 hrs postinjection. Conditions: in vivo; call rule not given here.
In data set [2] the test system is Mus musculus. Description: Biodistribution in tumor of EGFR positive-MDA-MB-468 cells-xenografted tumor-bearing nude SCID mouse at 1 to 2 MBq, iv after 1 hr postinjection. The settings on record: in vivo. In kind it is ADME, organism-based, Neoplasm. In short, it runs like this:
(§1)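 Nude SCID mice bearing subcutaneous MDA-MB-468 flank xenografts (about 1 million cells), with MDA-MB-435 (about 1 million cells) implanted in the shoulder in some cohorts. Under isoflurane, 1–2 MBq radiotracer in saline was given by tail-vein injection. Mice (n = 4 per time point) were euthanized 1–3 h post injection. Blood, tumor and tissues were weighed and counted, giving decay-corrected %ID/g.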

Data set [3] concerns Mus musculus. Description: Biodistribution in tumor of EGFR negative-MDA-MB-435 cells-xenografted tumor-bearing nude SCID mouse at 1 to 2 MBq, iv after 1 to 3 hrs postinjection. Conditions: in vivo.
The subject of data set [4] is Mus musculus. Description: Biodistribution in tumor of EGFR negative-MDA-MB-435 cells-xenografted tumor-bearing nude SCID mouse at 1 to 2 MBq, iv after 1 hr postinjection. It counts as ADME, organism-based, Neoplasm. Conditions: in vivo. In outline: as §1
Data set [5] deals with Bone. Description: Biodistribution in tumor-bearing nude SCID mouse bone at 1 to 2 MBq, iv after 1 hr postinjection. It counts as ADME, organism-based, Bone element. The settings on record: in vivo. In outline:
as §1

The test system of another data set is Hepatocyte. Description: Metabolic stability in cryopreserved human hepatocytes after 90 mins by radio-TLC assay. It counts as ADME, cell-based. The settings on record: 1.5 h. In short, it runs like this: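 Cryopreserved female human hepatocytes were thawed and resuspended in modified Krebs-Henseleit buffer, and the radiotracer in buffer was added to cell wells. Incubation was at 37 °C, 5% CO2. Aliquots taken at 5–120 min went into MeOH (2 volumes), were vortexed and centrifuged at 10,000 G for 5 min. Supernatant was run on silica TLC (10% EtOH/EtOAc) and read by radio-TLC scan. Viability was checked by Trypan Blue.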

For data set [6], the system named is Bone. Description: Biodistribution in tumor-bearing nude SCID mouse bone at 1 to 2 MBq, iv after 2 hrs postinjection. It counts as ADME, organism-based, Bone element. Conditions: in vivo. In outline:
as §1

Data set [7] concerns Mus musculus. Description: Biodistribution in tumor of 1 mg/kg PD153035 pretreated EGFR positive-MDA-MB-468 cells-xenografted tumor-bearing nude SCID mouse 1 to 2 MBq, iv after 1 hr relative to control. It counts as ADME, organism-based, Neoplasm. Set-up: dose 1 mg/kg, route intravenous. Conditions: in vivo. In short, it runs like this:
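A blocking arm received PD153035 1 mg/kg iv one hour before tail-vein injection of 1–2 MBq radiotracer in saline under isoflurane, compared with a control group. Nude SCID mice bore MDA-MB-468 flank xenografts (n = 4 per time point). Tumor was excised, weighed and counted, giving decay-corrected %ID/g.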

Data set [8] relates to Bone. Description: Biodistribution in tumor-bearing nude SCID mouse bone at 1 to 2 MBq, iv after 3 hrs postinjection. It counts as ADME, organism-based, Bone element. Conditions: in vivo. In outline:
as §1

As for `CCOc1cc2ncnc(Nc3ccc([18F])cc3)c2cc1OCC`, the Drug uptake with Mus musculus [1] is listed as less than 0.6%; in the data set with Mus musculus [2], less than 0.6%; with Mus musculus [3], less than 0.6%; in the data set with Mus musculus [4], less than 0.6%; in the data set on Bone [5], 5%; in the data set on Bone [6] it was 5%. Moreover, the Stability entry in the data set on Hepatocyte is reported as “Unstable”.

As for `COc1cc2ncnc(Nc3ccc([18F])cc3)c2cc1OC`, the Drug uptake in the data set on Mus musculus [1] is less than 0.6%; with Mus musculus [2], less than 0.6%; in the data set on Mus musculus [3] it was less than 0.6%; in the data set on Mus musculus [4] it was less than 0.6%; in the data set with Bone [5], 5%; in the data set on Bone [6], 5%. Besides, the Stability result in the data set with Hepatocyte was “Unstable”.

For `COc1cc2ncnc(Nc3ccccc3[18F])c2cc1OC`, the Drug uptake with Mus musculus [1] is reported as less than 0.6%; in the data set with Mus musculus [2], less than 0.6%; in the data set with Mus musculus [3] it was less than 0.6%; with Mus musculus [7], “Active”; with Mus musculus [4], less than 0.6%; with Bone [8], 2%. Besides, in the data set with Bone [5], the Drug uptake came to 2%. For the same compound, in the data set with Hepatocyte, the Stability entry is “Stable”.

For the compound `COc1cc2ncnc(Nc3cccc([18F])c3)c2cc1OC`, the Stability result in the data set with Hepatocyte is given as “Stable”.

In the case of `CCOc1cc2ncnc(Nc3ccccc3[18F])c2cc1OCC`, the Drug uptake in the data set with Mus musculus [1] is less than 0.6%; in the data set with Mus musculus [2], less than 0.6%; in the data set on Mus musculus [3], less than 0.6%; with Mus musculus [4] it was less than 0.6%; in the data set with Bone [8] it was 2%; in the data set on Bone [5] it was 2%. Moreover, the Stability entry in the data set with Hepatocyte is listed as “Stable”.

On to `CCOc1cc2ncnc(Nc3cccc([18F])c3)c2cc1OCC`, for which, in the data set on Hepatocyte, the Stability entry is listed as “Stable”.
